Results on one compound are retold here after ChEMBL document CHEMBL4477178, “Biflorin, Isolated from the Flower Buds of Syzygium aromaticum L., Suppresses LPS-Induced Inflammatory Mediators via STAT1 Inactivation in Macrophages and Protects Mice from Endotoxin Shock” (J Nat Prod, 2016).

The structures appear in SMILES notation. Activity calls are given as the source filed them. The calls are words filed in the database; no cut-off is given here.

Series [1] concerns RAW264.7. The experiment in a line: Antiinflammatory activity in mouse RAW264.7 cells assessed as inhibition of LPS-induced TNF-alpha production at 60 uM preincubated for 1 hr followed by LPS challenge for 24 hrs by ELISA method. Type of series: functional. The procedure, abridged: (§1)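 RAW 264.7 cells in DMEM with 10% FBS, plated at 2 × 10^5 cells/mL and incubated overnight. Pretreated with compound (15, 30 or 60 μM) for 1 h, then LPS 10 ng/mL for 24 h. PGE2 measured by competitive colorimetric ELISA, TNF-α and IL-6 by ELISA, in diluted medium. NS-398 3 μM as positive control for PGE2. Mean ± SD, three independent experiments; IC50 given for PGE2.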
In general terms: In an ELISA, binding on a coated surface is turned into a signal by an enzyme label.

Series [2] concerns Peritoneal macrophage. The experiment in a line: Antiinflammatory activity in C57BL/6 mouse peritoneal macrophages assessed as inhibition of LPS-induced nitric oxide production at 60 uM preincubated for 1 hr followed by LPS challenge for 48 hrs by Griess assay. The format is functional. The note with it: C57BL/6, Peritoneal macrophage. The procedure, abridged: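 Thioglycolate-elicited C57BL/6 mouse peritoneal macrophages, plated at 5 × 10^5 cells/mL and incubated overnight. Compound given at 15, 30 or 60 μM for 1 h, then LPS 10 μg/mL. Medium mixed 1:1 with Griess reagent for 10 min at room temperature, absorbance read at 540 nm, nitrite quantified against a NaNO2 standard. L-NIL 20 μM as positive control; three independent experiments.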
A general note: Griess reagent forms a coloured azo dye with nitrite.

Series [3] has as its system RAW264.7. The experiment in a line: Antiinflammatory activity in mouse RAW264.7 cells assessed as inhibition of LPS-induced nitric oxide production preincubated for 1 hr followed by LPS challenge for 24 hrs by Griess assay. The format is functional, cell-based. The procedure, abridged: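 RAW 264.7 cells plated at 2 × 10^5 cells/mL and incubated overnight. Compound given at 15, 30 or 60 μM for 1 h, then LPS 10 ng/mL for 24 h. Nitrite in the medium measured by Griess reagent (10 min, room temperature, A540) against a NaNO2 standard. L-NIL 20 μM as positive control; IC50 derived; three independent experiments.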

For series [4], the system named is RAW264.7. Kind of series: Antiinflammatory activity in mouse RAW264.7 cells assessed as inhibition of LPS-induced PGE2 production preincubated for 1 hr followed by LPS challenge for 24 hrs by ELISA method. Type of series: functional, cell-based. An outline of the steps:
as §1

Series [5] relates to RAW264.7. The experiment in a line: Antiinflammatory activity in mouse RAW264.7 cell lysate assessed as inhibition of LPS-induced COX-2 expression preincubated for 1 hr followed by LPS challenge for 24 hrs by Western blot analysis. Type of series: functional, cell-based. The procedure, abridged: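 RAW 264.7 (DMEM, 10% FBS, 37 °C, 5% CO2) pretreated 1 h at 15, 30 or 60 μM, then LPS 10 ng/mL for 24 h. Lysates run on 10–12% SDS-PAGE, blotted to PVDF, probed with iNOS or COX-2 antibody (1:1000, overnight 4 °C), HRP secondary, ECL; densitometry vs β-actin. Mean ± SD of three independent experiments.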
A general note: A western blot detects proteins with antibodies after separation by electrophoresis.

For series [6], the system named is Peritoneal macrophage. The experiment in a line: Antiinflammatory activity in C57BL/6 mouse peritoneal macrophages assessed as inhibition of LPS-induced PGE2 production at 60 uM preincubated for 1 hr followed by LPS challenge for 48 hrs by ELISA method. Type of series: functional. The settings on record: C57BL/6, Peritoneal macrophage.
The test system of series [7] is Peritoneal macrophage. Kind of series: Antiinflammatory activity in C57BL/6 mouse peritoneal macrophages assessed as inhibition of LPS-induced IL-6 production at 60 uM preincubated for 1 hr followed by LPS challenge for 48 hrs by ELISA method. The format is functional. The note with it: C57BL/6, Peritoneal macrophage.
Series [8] can be described thus: Cytotoxicity against C57BL/6 mouse peritoneal macrophages assessed as cell viability at 60 uM after 24 hrs by MTT assay. Type of series: cell-based, Peritoneal macrophage. The settings on record: read-out: Activity. The procedure, abridged:
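Peritoneal macrophages from thioglycolate-elicited C57BL/6 male mice (harvested by lavage after 4 days, cultured in DMEM/10% FBS) exposed 24 h up to 60 μM; viability by MTT assay.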

For series [9], the system named is RAW264.7. Kind of series: Reduction in LPS-induced NF-kappa B activity in mouse RAW264.7 cells at 15 to 60 uM preincubated for 1 hr followed by LPS challenge for 12 hrs by luciferase reporter gene assay. The format is cell-based.
The target in series [10] is Transcription factor Jun (Mus musculus) (UniProt P05627). Kind of series: Inhibition of LPS-induced AP-1 activity in mouse RAW264.7 cells at 15 to 60 uM preincubated for 1 hr followed by LPS challenge for 12 hrs by luciferase reporter gene assay. The format is cell-based.
Transcription factor Jun (Mus musculus), sequence (P05627 whole entry): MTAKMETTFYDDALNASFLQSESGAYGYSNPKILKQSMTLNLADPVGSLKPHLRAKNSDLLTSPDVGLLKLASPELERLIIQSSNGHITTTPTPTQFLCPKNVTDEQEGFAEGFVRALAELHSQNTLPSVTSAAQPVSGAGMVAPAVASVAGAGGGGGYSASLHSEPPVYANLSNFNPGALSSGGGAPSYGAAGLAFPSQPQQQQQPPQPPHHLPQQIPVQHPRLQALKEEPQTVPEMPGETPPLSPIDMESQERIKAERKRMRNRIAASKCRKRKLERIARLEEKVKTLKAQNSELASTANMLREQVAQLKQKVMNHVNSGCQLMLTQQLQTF
Series [11] deals with Signal transducer and activator of transcription 3 (Mus musculus) (UniProt P42227). Kind of series: Inhibition of LPS-induced STAT3 phosphorylation at Y705 in C57BL/6 mouse peritoneal macrophages at 15 to 60 uM preincubated for 1 hr followed by LPS challenge for 60 mins by Western blot analysis. An outline of the steps: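 Thioglycolate-elicited C57BL/6 peritoneal macrophages pretreated 1 h at 15, 30 or 60 μM, then LPS 10 μg/mL: 120 min for p-STAT1 Y701, 30 min for p-STAT1 S727, 60 min for p-STAT3 Y705. Western blot with phospho-specific and total STAT antibodies, β-actin control; three independent experiments.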
Signal transducer and activator of transcription 3 (Mus musculus), sequence (P42227 whole entry): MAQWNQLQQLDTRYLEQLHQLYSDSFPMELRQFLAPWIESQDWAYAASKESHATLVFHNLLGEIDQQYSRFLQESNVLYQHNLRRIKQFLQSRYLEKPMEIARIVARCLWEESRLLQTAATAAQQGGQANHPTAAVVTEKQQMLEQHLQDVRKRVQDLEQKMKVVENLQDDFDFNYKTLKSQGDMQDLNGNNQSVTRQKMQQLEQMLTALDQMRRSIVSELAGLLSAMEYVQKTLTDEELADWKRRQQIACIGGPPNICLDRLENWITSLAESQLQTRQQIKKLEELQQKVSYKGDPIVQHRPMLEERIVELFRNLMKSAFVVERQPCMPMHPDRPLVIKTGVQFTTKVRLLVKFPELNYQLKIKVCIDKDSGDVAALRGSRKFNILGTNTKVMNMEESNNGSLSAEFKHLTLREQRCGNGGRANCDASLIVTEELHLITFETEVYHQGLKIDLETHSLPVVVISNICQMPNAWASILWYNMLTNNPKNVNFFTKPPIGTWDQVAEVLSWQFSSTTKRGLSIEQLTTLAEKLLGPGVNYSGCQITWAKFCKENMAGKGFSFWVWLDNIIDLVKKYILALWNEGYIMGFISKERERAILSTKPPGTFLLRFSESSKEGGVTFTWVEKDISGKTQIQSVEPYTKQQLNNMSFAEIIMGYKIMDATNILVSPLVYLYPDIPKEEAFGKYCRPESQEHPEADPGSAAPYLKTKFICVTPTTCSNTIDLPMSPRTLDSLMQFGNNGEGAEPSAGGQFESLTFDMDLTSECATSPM

The test system of series [12] is RAW264.7. The experiment in a line: Inhibition of LPS-induced JNK phosphorylation in mouse RAW264.7 cells at 15 to 60 uM preincubated for 1 hr followed by LPS challenge for 30 mins by Western blot analysis. The format is cell-based. The procedure, abridged: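 RAW 264.7 pretreated 1 h at 15, 30 or 60 μM, then LPS 10 ng/mL for 30 min. Lysates Western-blotted for p-p38, p38, p-JNK, JNK, p-ERK, ERK with β-actin control; ECL, densitometry. Three independent experiments.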

For another series, the system named is Mus musculus. Kind of series: Inhibition of LPS-induced iNOS mRNA expression in C57BL/6 mouse liver at 10 mg/kg, ip pretreated for 1 hr followed by LPS challenge for 6 hrs by qRT-PCR method. Type of series: functional, organism-based. An outline of the steps:
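Male C57BL/6 mice given 10 mg/kg i.p. or vehicle 1 h before LPS (Salmonella enterica, 25 mg/kg i.p.); liver collected 6 h after LPS, frozen at −80 °C. Liver mRNA by SYBR qRT-PCR normalized to β-actin; protein by Western blot for p-STAT1 (Y701, S727). Eight mice per group; mean ± SD.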

Series [13] has as its system Rattus norvegicus. The experiment in a line: Antiinflammatory activity in Sprague-Dawley rat assessed as inhibition of croton oil-induced ear edema at 10 mg/kg, ip administered 1 hr before croton oil challenge measured after 3 hrs post challenge relative to control. The format is functional. An outline of the steps:
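Male SD rats given compound i.p. (5, 10 or 15 mg/kg) 1 h before topical croton oil (5% in 100 μL acetone) on the inner right ear; the left ear received acetone alone. After 3 h, rats were killed and 6 mm ear punches were taken and measured for thickness. Inhibition calculated relative to the croton-oil-only group; seven rats per group.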

Series [14] relates to Rattus norvegicus. The experiment in a line: Antiinflammatory activity in Sprague-Dawley rat assessed as inhibition of croton oil-induced ear edema at 10 mg/kg, ip administered 1 hr before croton oil challenge measured after 3 hrs by hematoxylin and eosin staining based assay. Type of series: functional, organism-based. The procedure, abridged:
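SD male rats dosed i.p. (10 mg/kg) 1 h before topical croton oil (5% in acetone) on inner right ear; left ear got acetone only. At 3 h rats sacrificed, 6 mm ear punches taken, fixed in 4% paraformaldehyde overnight, paraffin-embedded, H&E-stained for edema and inflammatory cell infiltrate; seven animals per group.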

As a reminder, the inhibition is the change of the read-out against control, counted positive when it falls. The IC50 is the concentration at which inhibition is half-maximal. The inhibition in vivo is the change of the read-out against control, counted positive when it falls. For `Cc1cc(=O)c2c(O)c([C@@H]3O[C@H](CO)[C@@H](O)[C@H](O)[C@H]3O)c(O)cc2o1` [BIFLORIN], the inhibition at 60 µM in the series on RAW264.7 [1] turned out to be 75%; in the series on Peritoneal macrophage [2], 55.9%; with Peritoneal macrophage [6], 42.2%; in the series with Peritoneal macrophage [7] it was 61.1%. Also, the half-inhibitory concentration (IC50) in the series on RAW264.7 [3] was 51.7 µM; in the series on RAW264.7 [4] it was 37.1 µM. Moreover, in the series on RAW264.7 [5], the inhibition entry is “Dose-dependent effect”. The viability at 24 h, 60 µM in [8] is 90.4%. Besides, the inhibition result (in the series on RAW264.7 [9]; in [10]; in the series on RAW264.7 [12]) was “inactive” in each case. The inhibition entry (in [11]; with Mus musculus; in the series with Rattus norvegicus [14]) was “Active” throughout. Further, in the series with Rattus norvegicus [13], the inhibition in vivo at 10 mg/kg was found to be 44.5%.
